Screening results: PubChem, The Scripps Research Institute Molecular Screening Center
The list is not random: actives were taken first. Their share in the collection is about 3.3%.
PRMT1 FP inh – PRMT1 (human) inhibition, primary screen; Q99873; recombinant PRMT1, activity-based probe fluorescence polarization; inhibition, % at 2.79 µM; 1.3% of 370,000 active; AID 652257;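 active means inhibition above about 21% made by adding two undisclosed values, limit read from the data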
Target sequence (Q99873 whole entry, looked up): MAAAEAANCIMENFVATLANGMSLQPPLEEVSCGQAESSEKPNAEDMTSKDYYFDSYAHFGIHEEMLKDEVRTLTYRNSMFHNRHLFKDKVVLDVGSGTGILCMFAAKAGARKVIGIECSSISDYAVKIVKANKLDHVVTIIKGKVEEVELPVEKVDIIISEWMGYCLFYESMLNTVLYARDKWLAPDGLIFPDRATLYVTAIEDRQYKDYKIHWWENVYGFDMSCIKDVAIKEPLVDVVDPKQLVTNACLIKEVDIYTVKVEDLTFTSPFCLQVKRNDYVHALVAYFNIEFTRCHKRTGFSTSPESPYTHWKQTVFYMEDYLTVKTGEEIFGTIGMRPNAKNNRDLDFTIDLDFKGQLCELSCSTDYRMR
LEDGF integ inh – blocks HIV-1 LEDGF/p75-dependent DNA integration. TR-FRET IN-LEDGF/p75 DNA integration, Eu/Cy5. inhibition, % at 3.7 µM. 0.64% of 370,000 active. AID 743269;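 active means inhibition above the screen-wide mean plus 3 SD, cut at about 13% in these data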;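 further: signal is the Cy5 over europium emission ratio at 671 and 618 nm; 0% = plate median of compound wells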
SIAE primary – human SIAE inhibition, primary screen; Q9HAT2; SIAE FP-Rh probe binding, fluorescence polarization; inhibition, % at 9.66 µM; 0.69% of 370,000 active; AID 1053197;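 active means inhibition above a cutoff: mean of compounds within the control limits plus 3 SD of those, cut at about 17% in these data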;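 further: 0% = plate median of compound wells and 100% = probe without SIAE protein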
MBD2 inh – blocks human MBD2 binding to methylated DNA | AID 686964 | TR-FRET, MBD2 binding to methylated oligonucleotide | Q9UBB5 | inhibition, % at 4.4 µM | 0.31% of 370,000 active; in the data active means inhibition above about 13%
UHRF1 binding – human UHRF1 methylated DNA binding inhibitors; 0.75% of 370,000 active; UHRF1 binding to methylated oligo, TR-FRET; Q96T88; inhibition, % at 4.4 µM; AID 687016; in the data active means inhibition above about 21%;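 further: UHRF1 SRA domain binding a hemimethylated CpG hairpin DNA probe; 0% = median of test compound wells and 100% = reference inhibitor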
TDP2 inh – TDP2 (human) inhibition, absorbance primary screen | O95551 | recombinant TDP2, T5PNP hydrolysis, p-nitrophenol absorbance 415 nm | inhibition, % at 12.8 µM | 0.34% of 370,000 active | AID 720702;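 active means inhibition above the mean of all tested compounds plus 3 SD, set per campaign, cut at about 25% in these data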;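 further: 0% = DMSO with enzyme and 100% = buffer with substrate but no TDP2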
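System: recombinant human TDP2 / Amount: 120 nM TDP2 per well / Also added: 5 mM T5PNP chromogenic substrate / Doses: 12.8 µM single point, 1% DMSO / Incubation: 2 h at 37 °C / Detection: p-Nitrophenol epi absorbance / Evaluation: % inhibition relative to enzyme-containing and enzyme-free wells / Repeats: singlicate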
PRMT1 inh conf – PRMT1 (human) inhibition, FP confirmation; shares compounds with PRMT1 FP inh; recombinant His-PRMT1, activity-based probe fluorescence polarization; inhibition, % at 2.79 µM; 42% of 3,300 active;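 active means mean inhibition across replicates above the hit cutoff derived for the earlier primary screen, cut at about 22% in these data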
The depositor's hits bear a star; x = not tested or not shown.

SMILES	PRMT1 FP inh	LEDGF integ inh	SIAE primary	MBD2 inh	UHRF1 binding	TDP2 inh	PRMT1 inh conf
CN1C(=O)S/C(=C/c2cccnc2)C1=O	-2	-2	2	-2	-2	-11	x
CC1(C)N=C(SCC(=O)Nc2ccc(Cl)cc2)C(c2ccc(Cl)cc2)=N1	28*	1	-24	-2	-2	-2	11
C=CCNc1nnc(SC2CC(=O)N(c3ccc(OC)cc3)C2=O)s1 (stereo not given)	83*	-7	-5	-3	0	-4	72*
CCN(CC)c1ccc(N)cc1S(=O)(=O)Nc1ccc(OC)cc1	7	-3	4	7	3	-9	x
O=C(Nc1nc2c(F)cccc2s1)C1CC1	3	-3	0	0	2	0	x
Cc1nnc(SCC(=O)NN2C(=O)NC3(CCCCC3)C2=O)s1	0	-2	2	8	0	0	x
CN(CCC#N)C(=O)COC(=O)c1c2c(nc3ccccc13)/C(=C/c1ccco1)CC2	41*	79*	20*	64*	86*	-13	29*
Cc1nnc(SCC2=C(C(=O)O)N3C(=O)C(NC(=O)Cn4ncc(Cl)c4C)C3SC2)s1 (stereo not given)	50*	7	4	8	9	1	37*
CCCC1CCC2(CC1)CCC2OC(=S)Nc1ccc(Cl)cc1 (stereo not given)	-2	-1	4	3	-3	2	x
COc1ccc(NC(=O)N(C)[C@H]2C[C@H]3c4[nH]c5c(-c6cccc(C)c6)cccc5c4CCN3C(=O)[C@H]2[C@H](C)O)cc1	-5	-5	8	-1	-1	-1	x
COC(=O)[C@]12C[C@H](CC(=O)N3CCSCC3)C(=O)N(Cc3cccc4ccccc34)C1=C[C@H](C(C)C)O[C@@H]2C1CC1	1	-2	3	-2	1	-5	x
CCOC(=O)c1c(NC(=O)C2CCCO2)sc(C(N)=O)c1C (stereo not given)	-1	0	0	-4	-2	-5	x
O=C1CC(SCCc2nc3ccccc3[nH]2)C(=O)N1c1ccc(F)cc1 (stereo not given)	19	0	-2	-2	-1	-3	x
CN1C(=O)C(=O)N2C(=C[C@]3(c4c[nH]c5ccccc45)c4ccccc4N[C@H]23)C1=O	7	1	9	-1	2	3	x
O=C(c1ccc(F)cc1)N1CCN(Cc2ccccc2)CC1	3	0	-3	-4	0	9	x
CSc1nc(=S)cc(C)[nH]1	83*	-1	6	1	1	6	89*
O=C(CSc1oc(-c2ccco2)nc1S(=O)(=O)c1ccc(F)cc1)NCC1CCCO1 (stereo not given)	45*	11	0	5	-1	-2	7
COc1ccc(OC)c(S(=O)(=O)Nc2cc3c4c(c2)CCN4C(=O)CC3)c1	-3	6	2	4	-2	-1	x
O=C(O)c1ccccc1-c1ccc(/C=C/c2cc(C(F)(F)F)[nH]c(=O)n2)o1	29*	5	-28	-10	-18	-3	25*
Nc1ccc2nc3c(=O)n(CCc4ccccc4)c(=O)[nH]c3nc2c1	136*	9	15	-27	-55	-11	123*
CCCN=Cc1sc2ccc(OCC)cc2c1O	88*	-2	0	0	8	-8	29*
C=C1C(=O)C23C(O)C1CCC2C12CCCC(C)(COC(C)=O)C1C(O)C3(O)OC2 (stereo not given)	31*	0	5	3	2	2	33*
C#CCNC(=O)C[C@@H]1C(=O)N(CCc2ccc(Cl)cc2)/C2=C/CCCCC[C@@]21C(=O)OCC	-1	3	-4	5	0	-3	x
O=C1C=C(NNC(=O)c2cccnc2)CC(c2ccco2)C1 (stereo not given)	42*	0	8	-7	-1	2	2
O=c1[nH]c2cc3c(cc2cc1C(c1nnnn1C1CCCCC1)N1CCSCC1)OCCO3 (stereo not given)	22*	4	-8	2	-4	-4	x
SMILES	PRMT1 FP inh	LEDGF integ inh	SIAE primary	MBD2 inh	UHRF1 binding	TDP2 inh	PRMT1 inh conf
O=C(N/C(=C\c1ccco1)C(=O)N1CCOCC1)c1ccccc1Cl	29*	-3	-2	3	2	-21	9
COC(=O)[C@]12C[C@H](CC(=O)NCC34CC5CC(CC(C5)C3)C4)C(=O)N(CCc3ccc(OC)c(OC)c3)C1=C[C@H](C(C)C)O[C@@H]2C1CC1	6	-6	-2	4	-1	-6	x
O=C(N1CCCC1)n1ncc(-c2ccc(-c3ccccc3)cc2)n1	2	0	-7	-2	1	8	x
O=C(CSc1ccc(Cl)cc1)Nc1cccc(NC(=O)c2ccco2)c1	-4	0	-23	4	-1	-8	x
COc1cccc(/C=N/n2c(-c3cccs3)n[nH]c2=S)c1	28*	7	1	1	-1	2	20
COCCCN1C(=O)[C@H](CC(=O)N2CCC(c3ccccc3)CC2)[C@]2(C(=O)OC)CCCCC=C12	-4	7	-8	-2	-3	-2	x
COC(=O)C1CCN(C2CC(=O)N(c3cc(C)cc(C)c3)C2=O)CC1 (stereo not given)	57*	0	-6	2	5	-8	-2
O=C1CC(Sc2ccc(Cl)cc2)C(=O)N1c1ccc2c(c1)OCCO2 (stereo not given)	55*	7	-53	-6	-2	-7	45*
COC(=O)c1ccccc1NC(=O)N1CSC[C@H]1C(=O)OC	30*	1	-3	-2	-1	4	48*
C=CCc1cccc2cc(C(=O)Nc3ccccc3C(=O)O)c(=O)oc12	36*	3	-16	4	4	1	18
O=C(CCc1c[nH]c2ccccc12)Nc1ccc(Nc2cccnc2)cc1	-2	2	11	-4	1	1	x
Oc1c(/C=N/c2ccccn2)sc2ccccc12	25*	0	-12	-3	0	8	15
CC(=O)Nc1cc(N2C(=O)CCC2=O)ccc1Cl	0	3	-1	6	3	5	x
CCN(CC)CCSC(=O)C(c1ccccc1)c1ccccc1	76*	2	7	-4	12	-8	40*
CC1CCN(CCc2nc3cc(NC(=O)COc4ccccc4)ccc3n2C)CC1	2	-3	-4	12	26*	4	x
